From ChEMBL document CHEMBL4049390, “Combination of amino acid/dipeptide with ligustrazine-betulinic acid as antitumor agents” (Eur J Med Chem, 2017)
Activity calls are given as the source filed them. The calls are words filed in the database; no cut-off is given here.

Columns and labels:
HepG2 [1] = assay: Induction of apoptosis in human HepG2 cells assessed as nuclear condensation after 72 hrs by DAPI staining based fluorescent microscopic method; type: functional, cell-based
Procedure, shortened: (§1)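 HepG2 cells were plated at 4×10^3 cells/well in six-well plates and grown 12 h, then treated at 1.5, 3 or 6 µM for 72 h. Cells were washed in PBS, fixed in 4% paraformaldehyde and stained with 1 mg/mL DAPI for 1 min in the dark. Nuclei were viewed by fluorescence microscopy at 200×.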

HepG2 [2] = assay: Induction of apoptosis in human HepG2 cells assessed as increase in intracellular calcium level by measuring mean fluorescence intensity at 4 uM after 72 hrs by Fluo-3AM dye based flow cytometry (reference value: 1992); type: functional
Procedure, shortened: (§2)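 HepG2 cells at 1×10^5 cells/well were grown 24 h, then treated with compound for 72 h. Cells were harvested, washed in cold PBS and resuspended in HBSS containing 10 µM Fluo-3 AM for 30 min at 37 °C in the dark. Flow cytometry used 488 nm excitation; the read-out was mean fluorescence intensity against an untreated control.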

BGC-823 = assay: Potency index, ratio of cisplatin IC50 to compound IC50 for human BGC823 cells; type: functional
Procedure, shortened: (§3)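 Ratios were calculated from MTT IC50 values (72 h exposure, A490 read-out, n = 3). Potency index = cisplatin IC50 / compound IC50. Therapeutic index = MDCK IC50 / tumour-line IC50.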

HepG2 [3] = assay: Induction of apoptosis in human HepG2 cells assessed as disruption of mitochondrial membrane potential by measuring mean fluorescence intensity at 3 uM after 72 hrs by Rh123 staining based flow cytometry (reference value: 26410); type: functional
HeLa = assay: Potency index, ratio of cisplatin IC50 to compound IC50 for human HeLa cells; type: functional; procedure, shortened: as §3
HT-29 = assay: Potency index, ratio of cisplatin IC50 to compound IC50 for human HT-29 cells; type: functional; procedure, shortened: as §3
HepG2 [4] = assay: Induction of apoptosis in human HepG2 cells assessed as early apoptotic cells at 4 uM after 72 hrs by Annexin-V-FITC/propidium iodide staining based flow cytometry (reference value: 3.7%); type: functional
HepG2 [5] = assay: Induction of apoptosis in human HepG2 cells assessed as nuclear fragmentation at 1.5 to 6 uM after 72 hrs by Giemsa staining based fluorescent microscopic method; type: functional, cell-based
Procedure, shortened: (§4)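 HepG2 cells were seeded at 4×10^3 cells/well in 6-well plates overnight, then treated at 1.5, 3 or 6 µM for 72 h. Cells were washed in PBS, fixed in cold methanol, stained with 6% Giemsa for 5 min, rinsed with water and dried. Morphology was examined microscopically at 200×, with apoptotic cells marked in representative fields.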

HepG2 [6] = assay: Induction of apoptosis in human HepG2 cells assessed as disruption of mitochondrial membrane potential by measuring mean fluorescence intensity after 72 hrs by Rh123 staining based flow cytometry; type: functional, cell-based
Procedure, shortened: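 Mitochondrial potential: HepG2 cells (1×10^5/well, 6-well) were grown 24 h, then exposed at 2, 3 or 4 µM for 72 h. Cells were trypsinised, washed in cold PBS and loaded with 10 µg/mL rhodamine 123 for 30 min at 37 °C. After washing, flow cytometry was run (ex 488/em 530 nm); the read-out is mean fluorescence intensity.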

HepG2 [7] = assay: Induction of apoptosis in human HepG2 cells assessed as late apoptotic cells at 2 uM after 72 hrs by Annexin-V-FITC/propidium iodide staining based flow cytometry (reference value: 2.6%); type: functional
HepG2 [8] = assay: Induction of apoptosis in human HepG2 cells assessed as late apoptotic cells at 4 uM after 72 hrs by Annexin-V-FITC/propidium iodide staining based flow cytometry (reference value: 2.6%); type: functional
HepG2 [9] = assay: Induction of apoptosis in human HepG2 cells assessed as increase in intracellular calcium level by measuring mean fluorescence intensity after 72 hrs by Fluo-3AM dye based flow cytometry; type: functional, cell-based
Procedure, shortened: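 Intracellular Ca2+: HepG2 cells (1×10^5/well, 6-well) were grown 24 h, then treated at 2, 3 or 4 µM for 72 h. Cells were harvested, washed in cold PBS and resuspended in HBSS with 10 µM Fluo-3AM for 30 min at 37 °C in the dark. Flow cytometry used 488 nm excitation; the read-out is mean fluorescence intensity.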

HepG2 [10] = assay: Induction of apoptosis in human HepG2 cells assessed as viable cells at 2 uM after 72 hrs by Annexin-V-FITC/propidium iodide staining based flow cytometry (reference value: 93.2%); type: functional; conditions: HepG2, 72 h, read-out: Activity
HepG2 [11] = assay: Induction of apoptosis in human HepG2 cells assessed as formation of apoptotic bodies after 72 hrs by DAPI staining based fluorescent microscopic method; type: functional, cell-based; procedure, shortened: as §1
HepG2 [12] = assay: Induction of apoptosis in human HepG2 cells assessed as cell shrinkage at 1.5 uM after 72 hrs by Giemsa staining based fluorescent microscopic method; type: functional; procedure, shortened: as §4
HepG2 [13] = assay: Antiproliferative activity against human HepG2 cells after 72 hrs by MTT assay; type: functional, cell-based; conditions: HepG2, 72 h
Procedure, shortened: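 MTT assay. Log-phase cells were seeded at 3×10^3 cells/well and left overnight, then exposed to serial dilutions of compound (DMSO solutions) for 72 h in RPMI 1640 with 10% heat-inactivated FBS at 37 °C, 5% CO2. MTT (5 mg/mL, 20 µL) was added for 4 h at 37 °C and the formazan dissolved in DMSO. A490 was read. % inhibition = (1 − sample OD/control OD)×100; IC50 is the 50% growth-inhibition concentration. Triplicates, n = 3 independent experiments.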

HepG2 [14] = assay: Induction of apoptosis in human HepG2 cells assessed as nuclear condensation at 6 uM after 72 hrs by Giemsa staining based fluorescent microscopic method; type: functional, cell-based; procedure, shortened: as §4
HepG2 [15] = assay: Induction of apoptosis in human HepG2 cells assessed as increase in intracellular calcium level by measuring mean fluorescence intensity at 3 uM after 72 hrs by Fluo-3AM dye based flow cytometry (reference value: 1992); type: functional; procedure, shortened: as §2
HepG2 [16] = assay: Induction of apoptosis in human HepG2 cells assessed as late apoptotic cells at 3 uM after 72 hrs by Annexin-V-FITC/propidium iodide staining based flow cytometry (reference value: 2.6%); type: functional
HepG2 [17] = assay: Induction of apoptosis in human HepG2 cells assessed as disruption of mitochondrial membrane potential by measuring mean fluorescence intensity at 2 uM after 72 hrs by Rh123 staining based flow cytometry (reference value: 26410); type: functional
HepG2 [18] = assay: Potency index, ratio of cisplatin IC50 to compound IC50 for human HepG2 cells; type: functional; procedure, shortened: as §3
HepG2 [19] = assay: Induction of apoptosis in human HepG2 cells assessed as necrotic cells at 2 uM after 72 hrs by Annexin-V-FITC/propidium iodide staining based flow cytometry (reference value: 0.5%); type: functional
HepG2 [20] = assay: Induction of apoptosis in human HepG2 cells assessed as viable cells at 3 uM after 72 hrs by Annexin-V-FITC/propidium iodide staining based flow cytometry (reference value: 93.2%); type: functional; conditions: HepG2, 72 h, read-out: Activity
HepG2 [21] = assay: Induction of apoptosis in human HepG2 cells assessed as necrotic cells at 4 uM after 72 hrs by Annexin-V-FITC/propidium iodide staining based flow cytometry (reference value: 0.5%); type: functional
HepG2 [22] = assay: Induction of apoptosis in human HepG2 cells after 72 hrs by Annexin-V-FITC/propidium iodide staining based flow cytometry; type: functional, cell-based
HepG2 [23] = assay: Induction of apoptosis in human HepG2 cells assessed as chromatin margination at 1.5 uM after 72 hrs by Giemsa staining based fluorescent microscopic method; type: functional, cell-based; procedure, shortened: as §4

C=C(C)[C@@H]1CC[C@]2(C(=O)OCc3nc(C)c(C)nc3C)CC[C@]3(C)[C@H](CC[C@@H]4[C@@]5(C)CC[C@H](OC(=O)[C@H](C)NC(=O)CNC)C(C)(C)[C@@H]5CC[C@]43C)[C@@H]12
Activity (HepG2 [1]): Dose-dependent effect
Flu intensity (HepG2 [2]): 6353
Ratio IC50 (BGC-823): 2
Flu intensity (HepG2 [3]): 5411
Ratio IC50 (HeLa): 2
Ratio IC50 (HT-29): 2
Activity (HepG2 [4]): 29.9%
Activity (HepG2 [5]): Active
Activity (HepG2 [6]): Dose-dependent effect
Activity (HepG2 [7]): 4.8%
Activity (HepG2 [8]): 6.9%
Activity (HepG2 [9]): Dose-dependent effect
viability at 2 µM (HepG2 [10]): 88%
Activity (HepG2 [11]): Dose-dependent effect
Activity (HepG2 [12]): Active
IC50 (HepG2 [13]): 3.09 µM
Activity (HepG2 [14]): Active
Flu intensity (HepG2 [15]): 3760
Activity (HepG2 [16]): 6.5%
Flu intensity (HepG2 [17]): 6416
Ratio IC50 (HepG2 [18]): 2
Activity (HepG2 [19]): 1.1%
viability at 3 µM (HepG2 [20]): 81%
Activity (HepG2 [21]): 1%
Activity (HepG2 [22]): Dose-dependent effect
Activity (HepG2 [23]): Active
